# Screening data (PubChem)
# In the library only some 8.8% were active in any assay of this set; here they are far more common.
# M1 antag – antagonists of rat M1 muscarinic receptor; AID 628; 64,000 compounds, 3.4% hits; P08482; B-score at 10 µM; CHO-M1 cells, Fluo-4 calcium, ACh EC80 antagonist mode; hits give low values;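 active = calcium fluorescence response, raw or row-and-column corrected B-score, differing from the plate sample mean either way at a set confidence level, mostly lower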
# S1P1 ag-PAM – agonists and agonism potentiators of human S1P1 receptor; P21453; S1P1 CRE-bla cells, forskolin, beta-lactamase FRET, potentiator mode; S1P1 agonist co-added at EC20, 2 nM; 100% = saturating reference agonist, 0% = basal; activation, % at 9.5 µM; 56,000 compounds, 0.57% hits;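 active = activation above a cutoff set at the mean activation of all tested compounds plus 3 SD, cut at about 54% in these data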;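 note: forskolin at 4 µM as EC80 and the EC20 agonist is SEW2871; 100% = SEW2871 at its EC100 plus forskolin at EC80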
# S1P3 ag – agonists of human S1P3 receptor | Q99500 | S1P3 NFAT-BLA reporter cells, agonism, FRET ratio; relative to 1 µM S1P, basal subtracted | activation, % at 4.5 µM | 60,000 compounds, 0.1% hits | AID 373;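 active = activation above the screen-wide mean plus 3 SD, cut at about 4.5% in these data, passing the limit was not always enough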
# Target sequence (Q99500 whole entry, looked up): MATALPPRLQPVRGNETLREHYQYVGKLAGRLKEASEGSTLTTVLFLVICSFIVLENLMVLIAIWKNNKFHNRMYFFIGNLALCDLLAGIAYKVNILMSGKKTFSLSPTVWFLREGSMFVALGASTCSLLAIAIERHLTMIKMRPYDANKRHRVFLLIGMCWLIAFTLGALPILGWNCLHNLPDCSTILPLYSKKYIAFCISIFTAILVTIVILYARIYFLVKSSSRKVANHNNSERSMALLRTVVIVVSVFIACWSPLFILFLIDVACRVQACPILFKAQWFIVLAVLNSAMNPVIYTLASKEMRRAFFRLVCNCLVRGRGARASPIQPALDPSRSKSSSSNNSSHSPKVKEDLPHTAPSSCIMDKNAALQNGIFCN
#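 Measure – % activation relative to 1 µM S1P (100%), per plate · System – stable CHO line with human S1P3, Gα16, NFAT-BLA reporter · Timing – cells plated overnight, compound 4 h 37 °C, substrate 2 h RT · Technique – fluorescent BLA substrate, ex 405 nm, em 460/535 nm ratio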
# M1 agonist – M1 muscarinic receptor agonism | CHO-M1 cells, Fluo-4 calcium fluorescence, agonist mode; hits give high values | B-score at 10 µM | 64,000 compounds, 3% hits;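 active = fluorescence rise, raw or as B-score row- and column-corrected plate score, outside the 99.7% band of its plate's samples, either direction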
# SF-1 act – activators of human nuclear receptor SF-1 | Q13285 | CHO-K1 Gal4-SF-1 LBD luciferase reporter; % increase over DMSO SF-1-specific signal | activation, % at 10 µM | 65,000 compounds, 1.9% hits | AID 522;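 active = activation above the mean activation of all tested compounds plus 3 SD, cut at about 50% in these data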
#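 System: CHO-K1 cells with Gal4–hSF-1 LBD chimera plus Gal4-driven luciferase; quantity: 4,000 CHO-K1 cells per well; compound: one dose, 10 µM compound, 1% DMSO; times: 20 h compound treatment, 37 °C; measured by: SteadyLite luciferase luminescence; read-out: percent activation versus DMSO; benchmarks: DMSO and mock-transfected background; replicates: one test per compound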
# RORA act – RORA (human) activation. activation, % at 10 µM. 65,000 compounds, 1.5% hits. P35398. CHO-K1 Gal4-RORA LBD luciferase reporter, luminescence; percent increase over mock-subtracted basal signal;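 active = activation above the mean of all tested compounds plus 3 SD, cut at about 49% in these data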;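 note: 0% = DMSO-treated RORA cells and 100% = added signal equal to DMSO minus mock-transfected cells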
# * = called active by the depositor; . = no result shown.
SMILES,M1 antag,S1P1 ag-PAM,S1P3 ag,M1 agonist,SF-1 act,RORA act
COc1cccc(N2CCN(C(=O)c3ccc4nc(N5CCCCC5)sc4c3)CC2)c1,-0.17,-20,0,1.2,89*,78*
O=C(NCc1cccs1)c1cc2c(s1)-c1ccccc1OC2,0.28,-13,1,0.84,36,53*
Cn1c(-c2c(N)n(C3CCCC3)c3nc4ccccc4nc23)nc2ccccc21,0.21,71*,-2,-0.57,-12,-6
COc1cccc(NC(=O)c2ccc(CN3CCOCC3)cc2)c1,0.68,1,-1,-1,24,-1
Cn1c(=O)oc2cc(S(=O)(=O)NC(Cc3ccccc3)C(=O)N3CCCCC3)ccc21 (stereo not given),0.2,-9,0,0.07,17,-6
O=C(Nc1ccc2c(c1)oc1ccccc12)c1ccc(Br)o1,-1.4,13,-1,-1.1,38,68*
Cc1cccc(-n2ncc3c(N(C)C4CCCCC4)ncnc32)c1,0.085,53*,-1,-0.19,-77,-73
c1ccc(-c2cnc(CSc3nnc4ccccn34)o2)cc1,-0.44,14,0,0.064,71*,17
CC(C)(C)n1ncc2c(=O)n(CC(=O)NCc3ccc(F)cc3)cnc21,-0.028,-8,-1,-0.42,92*,67*
Cc1cc(N2CCOCC2)nc(NCc2ccccc2)n1,-1.8,59*,-2,-0.6,-24,3
Oc1ccccc1Nc1ncnc2c1oc1ccccc12,-1.2,-1,0,0.6,2,22
COc1ccc(OC)c2[nH]c(=O)c(CCNC(C)=O)cc12,-0.29,-11,-1,0.13,0,21
CC1=CC(C#N)(C#N)C(C#N)(C#N)C(c2ccccc2)N1 (stereo not given),-0.28,16,-2,25*,-9,-1
Cc1cc(N)n2ncc(-c3cccc(Br)c3)c2n1,0.92,.,-2,-0.014,59*,44
COc1ccc(-c2noc(-c3ccccc3C(=O)NCc3ccco3)n2)cc1,0.45,17,-1,0.68,4,-18
O=C(COc1ccc(F)c(Cl)c1)c1ccc[nH]1,0.02,7,0,-0.41,11,-5
CCOCCCNC(=O)C(c1ccc(C)cc1)N(Cc1ccc2c(c1)OCO2)C(=O)c1cnccn1 (stereo not given),0.22,.,.,0.46,-6,0
c1ccc(CNc2ncnc3c2cnn3-c2ccccc2)cc1,0.12,6,0,-0.32,77*,91*
Clc1ccc(OCc2nnc(SCc3nc4ccccc4[nH]3)n2Cc2ccco2)cc1,0.11,61*,-1,-0.89,10,11
Cc1cc(N2CCOCC2)nc(SCC(=O)c2ccccc2)n1,-0.73,.,.,-0.87,37,35
COc1ccccc1/C=c1\sc2nc(-c3cccs3)nn2c1=O,1.2,-2,-1,-0.22,6,-6
COCc1c(C(N)=O)nnn1-c1nonc1N,0.0066,-3,0,-0.21,-2,4
NC(=O)c1ccsc1NC(=O)c1cccs1,0.78,-14,0,0.0022,55*,68*
O=C(Cn1ncc2c1-c1ccccc1OC2)N1CCN(Cc2ccc3c(c2)OCO3)CC1,-0.17,7,-1,0.85,2,-6
Cc1ccnc(NS(=O)(=O)c2ccc(NS(=O)(=O)Cc3ccccc3)cc2)n1,0.93,.,.,-1.1,6,-16
SMILES,M1 antag,S1P1 ag-PAM,S1P3 ag,M1 agonist,SF-1 act,RORA act
Clc1ccc2oc(-c3ccccn3)nc2c1,0.032,-31,0,0.44,59*,34
COc1ccc2sc(NC(C)=O)nc2c1,0.42,-7,0,0.41,50*,56*
CCOC(=O)c1c(C)nc2c3ccccc3ccn12,-0.31,.,0,0,76*,26
COC(=O)c1ccccc1NC(=O)Cn1cc(Br)cn1,1.2,-8,0,0.013,-11,-18
O=C(Nc1nccs1)c1ccc(Cl)s1,0.31,0,-1,1.7,58*,47
Cc1csc(SCC(=O)Nc2ccccn2)n1,0.19,-24,0,-0.78,8,1
